Test results published in ChEMBL document CHEMBL4351018, “Novel phenanthridin-6(5H)-one derivatives as potent and selective BET bromodomain inhibitors: Rational design, synthesis and biological evaluation” (Eur J Med Chem, 2019).
pIC50: −log10 of the molar value.

Legend:
[1] = molecular target: Bromodomain-containing protein 4 (Homo sapiens, UniProt O60885); test: Binding affinity to recombinant human His-tagged BRD4 bromodomain 1 expressed in […] insect cells using biotinylated H4(1 to 21)K5/8/12/16Ac peptide as substrate at 20 uM preincubated for 30 mins followed by substrate addition and measured after 30 mins by Alpha screen assay relative to control
[2] = molecular target: Bromodomain testis-specific protein (Homo sapiens) (UniProt Q58F21); test: Binding affinity to BRDT bromodomain 1 (unknown origin) at 20 uM by Alpha screen assay relative to control
[3] = molecular target: Bromodomain testis-specific protein (Homo sapiens) (UniProt Q58F21); test: Binding affinity to BRDT bromodomain 2 (unknown origin) at 20 uM by Alpha screen assay relative to control
Peregrin (Homo sapiens) = molecular target: T1, Peregrin (Homo sapiens) (UniProt P55201); test: Binding affinity to BRPF1B (unknown origin) at 20 uM by Alpha screen assay relative to control
T1 sequence (whole entry): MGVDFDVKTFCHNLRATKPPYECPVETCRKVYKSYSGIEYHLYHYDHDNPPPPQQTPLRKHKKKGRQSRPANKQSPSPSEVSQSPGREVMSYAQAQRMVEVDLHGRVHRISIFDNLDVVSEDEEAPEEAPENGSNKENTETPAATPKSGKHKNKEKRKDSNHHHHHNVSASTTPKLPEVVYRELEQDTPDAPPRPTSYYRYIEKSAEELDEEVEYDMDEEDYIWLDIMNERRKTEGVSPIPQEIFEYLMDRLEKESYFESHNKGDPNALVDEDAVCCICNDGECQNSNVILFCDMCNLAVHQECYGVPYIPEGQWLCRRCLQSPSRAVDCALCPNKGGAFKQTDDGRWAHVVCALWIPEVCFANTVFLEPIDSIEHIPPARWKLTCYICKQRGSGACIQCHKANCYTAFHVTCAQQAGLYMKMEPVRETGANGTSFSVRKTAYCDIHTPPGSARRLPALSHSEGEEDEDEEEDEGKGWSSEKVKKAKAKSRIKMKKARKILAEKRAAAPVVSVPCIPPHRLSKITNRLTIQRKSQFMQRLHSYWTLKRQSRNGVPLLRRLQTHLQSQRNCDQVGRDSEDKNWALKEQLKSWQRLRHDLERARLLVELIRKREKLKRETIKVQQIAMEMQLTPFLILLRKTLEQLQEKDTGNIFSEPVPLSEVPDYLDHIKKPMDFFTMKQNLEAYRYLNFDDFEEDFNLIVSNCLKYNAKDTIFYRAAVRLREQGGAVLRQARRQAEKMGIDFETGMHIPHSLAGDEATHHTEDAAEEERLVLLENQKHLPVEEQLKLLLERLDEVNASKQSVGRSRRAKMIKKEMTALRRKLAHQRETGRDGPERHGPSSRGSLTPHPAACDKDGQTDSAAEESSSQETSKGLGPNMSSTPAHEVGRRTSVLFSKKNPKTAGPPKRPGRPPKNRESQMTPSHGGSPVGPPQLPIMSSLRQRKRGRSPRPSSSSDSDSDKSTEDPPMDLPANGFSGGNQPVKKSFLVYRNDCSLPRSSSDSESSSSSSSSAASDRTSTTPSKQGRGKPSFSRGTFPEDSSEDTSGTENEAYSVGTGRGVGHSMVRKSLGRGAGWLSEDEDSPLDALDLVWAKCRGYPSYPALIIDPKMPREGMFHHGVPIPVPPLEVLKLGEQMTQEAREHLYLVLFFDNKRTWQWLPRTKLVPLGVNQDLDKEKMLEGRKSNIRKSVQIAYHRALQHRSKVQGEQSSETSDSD

SGC-7901 = test: Antiproliferative activity against human SGC7901 cells incubated for 48 hrs by MTT assay; type: functional, cell-based; settings: SGC-7901, 48 h
Summary of the method: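 Cells kept in DMEM or RPMI 1640 with 10% FBS at 37 °C, 5% CO2. MTT added for 4 h at 37 °C, formazan dissolved in DMSO, OD read at 570 nm. Survival % taken relative to blank and control wells. Triplicate runs; IC50 from curve fit.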

A549 [4] = test: Induction of apoptosis in human A549 cells assessed as viable cells at 1.0 uM incubated for 48 hrs by annexin V-FITC/PI double staining based flow cytometric analysis (reference value: 98.2%); type: functional; settings: A549, 48 h, read-out: Activity
A549 [5] = test: Induction of apoptosis in human A549 cells assessed as necrotic cells at 0.3 uM incubated for 48 hrs by annexin V-FITC/PI double staining based flow cytometric analysis (reference value: 0%); type: functional
A549 [6] = test: Induction of apoptosis in human A549 cells assessed as early apoptotic cells at 1.0 uM incubated for 48 hrs by annexin V-FITC/PI double staining based flow cytometric analysis (reference value: 1.76%); type: functional
A549 [7] = test: Induction of apoptosis in human A549 cells assessed as late apoptotic cells at 1.0 uM incubated for 48 hrs by annexin V-FITC/PI double staining based flow cytometric analysis (reference value: 0.039%); type: functional
A549 [8] = test: Induction of apoptosis in human A549 cells assessed as viable cells at 3.0 uM incubated for 48 hrs by annexin V-FITC/PI double staining based flow cytometric analysis (reference value: 98.2%); type: functional; settings: A549, 48 h, read-out: Activity
A549 [9] = test: Induction of apoptosis in human A549 cells assessed as necrotic cells at 3.0 uM incubated for 48 hrs by annexin V-FITC/PI double staining based flow cytometric analysis (reference value: 0%); type: functional
A549 [10] = test: Induction of apoptosis in human A549 cells assessed as early apoptotic cells at 5.0 uM incubated for 48 hrs by annexin V-FITC/PI double staining based flow cytometric analysis (reference value: 1.76%); type: functional
A549 [11] = test: Induction of apoptosis in human A549 cells assessed as late apoptotic cells at 5.0 uM incubated for 48 hrs by annexin V-FITC/PI double staining based flow cytometric analysis (reference value: 0.039%); type: functional
[12] = Apparent clearance in Sprague-Dawley rat at 2.5 mg/kg, iv measured for 0.083 to 24 hrs by LC-MS/MS analysis; type: ADME, organism-based; settings: in vivo, read-out: CL(app) (converted)
[13] = AUC (0 to infinity) in Sprague-Dawley rat at 10 mg/kg, po measured for 0.083 to 24 hrs by LC-MS/MS analysis; type: ADME, organism-based; parameters: dose 10 mg/kg, route oral, time infinity; settings: in vivo
[14] = Half life in Sprague-Dawley rat at 10 mg/kg, po measured for 0.083 to 24 hrs by LC-MS/MS analysis; type: ADME, organism-based; settings: in vivo
[15] = Cmax in Sprague-Dawley rat at 10 mg/kg, po measured for 0.083 to 24 hrs by LC-MS/MS analysis; type: ADME, organism-based; parameters: dose 10 mg/kg, route oral; settings: in vivo
A549 [16] = test: Induction of cell cycle arrest in human A549 cells assessed as accumulation at […] phase at 3.0 uM incubated for 48 hrs by BrdU/PI staining based flow cytometric analysis; type: functional
Summary of the method: (§1)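 Subconfluent A549 cells exposed 48 h to 0.3–5.0 μM with DMSO vehicle control. Pulse-labelled with 10 μM BrdU for 30 min at 37 °C before harvest. Fixed in 70% ethanol, denatured in 2 M HCl, neutralised, then stained with fluorescein anti-BrdU antibody and propidium iodide. Analysed by flow cytometry with 488 nm excitation.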

A549 [17] = test: Induction of cell cycle arrest in human A549 cells assessed as increase in accumulation at G1 phase incubated for 48 hrs by BrdU/PI staining based flow cytometric analysis; type: functional; summary of the method: as §1

Activity [1]: > 70% | Activity [2]: > 70% | Activity [3]: > 70% | Activity (Peregrin (Homo sapiens)): > 30% | pIC50 (SGC-7901): 5.27 | clearance [12]: 5.15 L/h/kg | AUC(0-inf) [13]: 0.67 µg·h/mL | half-life [14]: 3.87 h | Cmax [15]: 0.0524 µg/mL
Structure (SMILES): COc1ccc(Cl)cc1S(=O)(=O)Nc1ccc2[nH]c(=O)c3ccccc3c2c1
viability at 1 µM (A549 [4]): 46.1% | Activity (A549 [5]): 0.02% | Activity (A549 [6]): 47.8% | Activity (A549 [7]): 6.13% | viability at 3 µM (A549 [8]): 24.6% | Activity (A549 [9]): 0% | Activity (A549 [10]): 72% | Activity (A549 [11]): 8.25% | Activity (A549 [16]): 76.42% | Activity (A549 [17]): Dose-dependent effect
